From ChEMBL document CHEMBL1122866, “3-Phenyl-1-indanamines. Potential antidepressant activity and potent inhibition of dopamine, norepinephrine, and serotonin uptake” (J Med Chem, 1985)

How the values were obtained:
Assay type in all cases: functional
Mus musculus [1] = species: Mus musculus; assay: Antagonistic activity against 5-HTP induced potentiation in mice
Procedure, shortened: (§1)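 Mice dosed intraperitoneally; the result is reported as the ED50 in μmol/kg with a range in parentheses. Test compounds are racemates of >95% isomeric purity by TLC.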

Mus musculus [2] = species: Mus musculus; assay: Antagonistic activity against tetrabenazine-induced ptosis in mice.; procedure, shortened: as §1
[3] = target: Norepinephrine transporter (Rattus norvegicus, UniProt Q9WTR4); assay: Inhibition of noradrenaline uptake in rat synaptosomal fraction
Procedure, shortened: (§2)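 Synaptosomal uptake of DA, NE or 5-HT measured. The IC50 is in nM and is the mean of at least two determinations, each using five test concentrations in triplicate.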

[4] = target: Sodium-dependent dopamine transporter (Rattus norvegicus, UniProt P23977); assay: Inhibition of dopamine uptake in rat synaptosomal fraction
[5] = target: Sodium-dependent serotonin transporter (Rattus norvegicus, UniProt P31652); assay: Inhibition of 5-HT uptake in rat synaptosomal fraction; procedure, shortened: as §2
Chain of Sodium-dependent serotonin transporter (P31652 whole entry): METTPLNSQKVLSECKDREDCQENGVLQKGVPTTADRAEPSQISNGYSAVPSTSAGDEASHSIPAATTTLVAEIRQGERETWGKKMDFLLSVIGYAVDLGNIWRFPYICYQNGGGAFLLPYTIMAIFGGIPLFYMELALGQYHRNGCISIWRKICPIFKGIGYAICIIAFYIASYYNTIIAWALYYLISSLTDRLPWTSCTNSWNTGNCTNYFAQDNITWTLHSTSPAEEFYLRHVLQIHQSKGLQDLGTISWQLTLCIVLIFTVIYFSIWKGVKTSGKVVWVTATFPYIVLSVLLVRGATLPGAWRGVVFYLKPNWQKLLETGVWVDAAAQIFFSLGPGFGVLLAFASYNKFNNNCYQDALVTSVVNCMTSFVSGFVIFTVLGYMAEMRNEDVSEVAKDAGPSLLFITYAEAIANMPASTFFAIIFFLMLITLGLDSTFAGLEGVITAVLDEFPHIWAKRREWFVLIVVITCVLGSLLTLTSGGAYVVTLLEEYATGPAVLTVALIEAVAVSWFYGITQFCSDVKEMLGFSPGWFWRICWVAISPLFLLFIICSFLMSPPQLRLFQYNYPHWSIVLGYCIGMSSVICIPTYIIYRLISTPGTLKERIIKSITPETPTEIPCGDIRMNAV

Chain of Sodium-dependent dopamine transporter (P23977 whole entry): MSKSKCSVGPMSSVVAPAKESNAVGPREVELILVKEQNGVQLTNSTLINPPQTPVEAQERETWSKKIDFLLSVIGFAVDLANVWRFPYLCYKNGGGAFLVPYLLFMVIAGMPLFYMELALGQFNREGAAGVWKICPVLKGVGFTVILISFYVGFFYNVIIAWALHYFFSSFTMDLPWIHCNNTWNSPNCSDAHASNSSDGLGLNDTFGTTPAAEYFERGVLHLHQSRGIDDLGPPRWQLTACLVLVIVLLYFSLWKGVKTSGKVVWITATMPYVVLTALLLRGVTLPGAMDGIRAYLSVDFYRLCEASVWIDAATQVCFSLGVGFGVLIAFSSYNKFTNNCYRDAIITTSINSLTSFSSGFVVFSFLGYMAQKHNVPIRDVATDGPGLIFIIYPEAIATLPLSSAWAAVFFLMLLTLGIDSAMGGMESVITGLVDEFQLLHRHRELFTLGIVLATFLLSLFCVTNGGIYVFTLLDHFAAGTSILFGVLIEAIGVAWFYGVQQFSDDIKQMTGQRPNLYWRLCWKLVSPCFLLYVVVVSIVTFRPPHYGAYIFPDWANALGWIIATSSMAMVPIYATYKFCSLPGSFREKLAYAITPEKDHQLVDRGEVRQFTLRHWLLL
Chain of Norepinephrine transporter (Q9WTR4 whole entry): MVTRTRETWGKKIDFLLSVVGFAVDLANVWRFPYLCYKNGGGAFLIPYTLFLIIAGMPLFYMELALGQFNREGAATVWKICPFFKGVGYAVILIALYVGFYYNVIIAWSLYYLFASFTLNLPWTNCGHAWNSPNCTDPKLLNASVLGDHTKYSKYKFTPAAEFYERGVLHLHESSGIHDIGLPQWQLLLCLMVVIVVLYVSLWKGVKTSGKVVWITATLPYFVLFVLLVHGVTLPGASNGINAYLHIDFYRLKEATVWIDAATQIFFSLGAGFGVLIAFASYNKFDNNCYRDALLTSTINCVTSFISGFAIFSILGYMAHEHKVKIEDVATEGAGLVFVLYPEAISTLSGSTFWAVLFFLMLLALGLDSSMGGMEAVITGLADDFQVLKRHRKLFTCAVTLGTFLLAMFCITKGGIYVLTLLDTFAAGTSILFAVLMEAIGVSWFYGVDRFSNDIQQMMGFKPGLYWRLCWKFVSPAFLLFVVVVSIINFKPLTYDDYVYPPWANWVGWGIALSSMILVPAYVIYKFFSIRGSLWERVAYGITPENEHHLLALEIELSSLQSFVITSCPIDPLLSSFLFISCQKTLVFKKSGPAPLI

Row | SMILES | ED50 (Mus musculus [1]) | also measured
1 | CN(C)C1CC(c2ccc(Cl)cc2)c2ccccc21 (stereo in doubt; 63) | 14 µmol/kg | 
2 | CNC1CC(c2ccc(Br)cc2)c2ccccc21 (stereo in doubt; 64) | 6.6 µmol/kg | 
3 | CN(C)C1CC(c2ccc(Br)cc2)c2ccccc21 (stereo in doubt; 65) | 12 µmol/kg | 
4 | CNC1CC(c2cccc(Cl)c2)c2ccccc21 (stereo in doubt; 66) | 124 µmol/kg | 
5 | CN(C)C1CC(c2cccc(Cl)c2)c2ccccc21 (stereo in doubt; 67) | 78 µmol/kg | 
6 | CNC1CC(c2ccc(F)c(F)c2)c2ccccc21 (stereo in doubt; 68) | 63 µmol/kg | 
7 | CNC1CC(c2ccc(F)c(Cl)c2)c2ccccc21.Cl (stereo in doubt; 70) |  | ED50 (Mus musculus [2]): 32 µmol/kg
8 | CNC1CC(c2ccc(F)c(Cl)c2)c2ccccc21 (stereo in doubt; 70) | 30 µmol/kg | 
9 | CN(C)C1CC(c2ccc(F)c(Cl)c2)c2ccccc21.Cl (stereo in doubt; 71) |  | ED50 (Mus musculus [2]): 13 µmol/kg
10 | CN(C)C1CC(c2ccc(F)c(Cl)c2)c2ccccc21 (stereo in doubt; 71) | 51 µmol/kg | 
11 | CNC1CC(c2ccc(Cl)cc2Cl)c2ccccc21 (stereo in doubt; 74) | 71 µmol/kg | 
12 | CN(C)C1CC(c2ccc(Cl)cc2Cl)c2ccccc21 (stereo in doubt; 75) [listing 1 of 2 here] |  | IC50 [3]: 34 nM; ED50 (Mus musculus [2]; Mus musculus, read-out: ED50): 23 µmol/kg
13 | CN(C)C1CC(c2ccc(Cl)cc2Cl)c2ccccc21 (stereo in doubt; 75) [listing 2 of 2 here] | 19 µmol/kg | 
14 | CNC1CC(c2ccc(Cl)c(Cl)c2)c2ccc(F)cc21 (stereo in doubt; 76) | 15 µmol/kg | 
15 | CN(C)C1CC(c2ccc(Cl)c(Cl)c2)c2ccc(F)cc21 (stereo in doubt; 77) [listing 1 of 2 here] |  | IC50 [4]: 31 nM; IC50 [3]: 3.7 nM; IC50 [5]: 2.5 nM
16 | CN(C)C1CC(c2ccc(Cl)c(Cl)c2)c2ccc(F)cc21 (stereo in doubt; 77) [listing 2 of 2 here] | 29 µmol/kg | 
17 | CN(C)C1CC(c2ccc(F)cc2)c2ccc(C(F)(F)F)cc21.Cl (stereo in doubt; 82) |  | IC50 [3]: 350 nM; ED50 (Mus musculus [2]): >111 µmol/kg
18 | CN(C)C1CC(c2ccc(F)cc2)c2ccc(C(F)(F)F)cc21 (stereo in doubt; 82) | 101 µmol/kg | 
19 | CCNC1CC(c2ccc(Cl)c(Cl)c2)c2ccccc21.Cl (stereo in doubt; 83) |  | IC50 [4]: 1.5 nM; IC50 [3]: 0.32 nM; IC50 [5]: 2.3 nM
20 | CCNC1CC(c2ccc(Cl)c(Cl)c2)c2ccccc21 (stereo in doubt; 83) | 26 µmol/kg | 
21 | CCNC1CC(c2ccc(Cl)c(Cl)c2)c2ccccc21.Cl (stereo in doubt; 84) |  | IC50 [3]: 49 nM; IC50 [5]: 1.6 nM

Row | SMILES | ED50 (Mus musculus [1]) | also measured
22 | CCNC1CC(c2ccc(Cl)c(Cl)c2)c2ccccc21 (stereo in doubt; 84) | 26 µmol/kg | 
23 | CCN(CC)C1CC(c2ccc(Cl)c(Cl)c2)c2ccccc21 (stereo in doubt; 85) | 19 µmol/kg | 
24 | CCN(CC)C1CC(c2ccc(Cl)c(Cl)c2)c2ccccc21.Cl (stereo in doubt; 86) |  | IC50 [3]: 13 nM; ED50 (Mus musculus [2]): >108 µmol/kg
25 | CCN(CC)C1CC(c2ccc(Cl)c(Cl)c2)c2ccccc21 (stereo in doubt; 86) | 204 µmol/kg | 
26 | CCCNC1CC(c2ccc(Cl)c(Cl)c2)c2ccccc21 (stereo in doubt; 87) | 87 µmol/kg | 
27 | CCCNC1CC(c2ccc(Cl)c(Cl)c2)c2ccccc21 (stereo in doubt; 88) [listing 1 of 2 here] |  | ED50 (Mus musculus [2]; Mus musculus, read-out: ED50): > 112 µmol/kg
28 | CCCNC1CC(c2ccc(Cl)c(Cl)c2)c2ccccc21 (stereo in doubt; 88) [listing 2 of 2 here] | > 112 µmol/kg | 
29 | CCCN(CCC)C1CC(c2ccc(Cl)c(Cl)c2)c2ccccc21 (stereo in doubt; 89) | > 100 µmol/kg | 
30 | CCCN(CCC)C1CC(c2ccc(Cl)c(Cl)c2)c2ccccc21.Cl (stereo in doubt; 90) |  | IC50 [4]: 180 nM; ED50 (Mus musculus [2]): >100 µmol/kg
31 | CCCN(CCC)C1CC(c2ccc(Cl)c(Cl)c2)c2ccccc21 (stereo in doubt; 90) | > 100 µmol/kg | 
32 | Clc1ccc(C2CC(NCc3ccccc3)c3ccccc32)cc1Cl (stereo in doubt; 93) | 47 µmol/kg | 
33 | Clc1ccc(C2CC(NCc3ccccc3)c3ccccc32)cc1Cl (stereo in doubt; 94) | 207 µmol/kg | 
34 | Clc1ccc(C2CC(N3CCCC3)c3ccccc32)cc1Cl (stereo in doubt; 97) [listing 1 of 2 here] |  | IC50 [4]: 320 nM; ED50 (Mus musculus [2]; Mus musculus, read-out: ED50): > 108 µmol/kg
35 | Clc1ccc(C2CC(N3CCCC3)c3ccccc32)cc1Cl (stereo in doubt; 97) [listing 2 of 2 here] | > 108 µmol/kg | 
36 | Clc1ccc(C2CC(N3CCCC3)c3ccccc32)cc1Cl (stereo in doubt; 98) [listing 1 of 2 here] |  | IC50 [4]: 32 nM; IC50 [3]: 27 nM; IC50 [5]: 3.1 nM
37 | Clc1ccc(C2CC(N3CCCC3)c3ccccc32)cc1Cl (stereo in doubt; 98) [listing 2 of 2 here] | 161 µmol/kg | 
38 | Clc1ccc(C2CC(N3CCCCC3)c3ccccc32)cc1Cl (stereo in doubt; 99) [listing 1 of 2 here] |  | IC50 [4]: 720 nM
39 | Clc1ccc(C2CC(N3CCCCC3)c3ccccc32)cc1Cl (stereo in doubt; 99) [listing 2 of 2 here] | > 209 µmol/kg | 
40 | Clc1ccc(C2CC(N3CCCCC3)c3ccccc32)cc1Cl (stereo in doubt; 100) | > 209 µmol/kg | 
41 | CN1CCN(C2CC(c3ccc(Cl)c(Cl)c3)c3ccccc32)CC1 (stereo in doubt; 102) | > 89 µmol/kg | 
42 | CN1CCN(C2CC(c3ccc(Cl)c(Cl)c3)c3ccccc32)CC1 (stereo in doubt; (-)-102) | > 89 µmol/kg | 
